A selection: hits, their analogues and other compounds. The true share with any hit is near 27%.
CYP2C9 inh – blocks human cytochrome P450 2C9. hit rate 20% among 96,000. inhibition, % at 5 µM. P11712. CYP2C9 Supersomes, luciferin-H conversion, luminescence;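 active = blocking of liver enzyme CYP2C9 beyond about 50% at 5 µM, limit read from the data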
Rev-RRE block – inhibitors of HIV-1 Rev-RRE RNA interaction | P05866 | Rev peptide-RRE RNA binding, FRET | inhibition, % at 8 µM | hit rate 0.79% among 97,000 | AID 704;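 active = inhibition above the screen-wide mean plus 3 SD, cut at about 35% in these data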;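 also: 0% = median DMSO wells and 100% = median Neomycin B control wells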
Target sequence (P05866 whole entry, looked up): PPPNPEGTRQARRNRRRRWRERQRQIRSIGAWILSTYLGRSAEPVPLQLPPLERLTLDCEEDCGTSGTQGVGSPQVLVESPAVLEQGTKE
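Assay system: Labelled RRE RNA duplex and labelled Rev peptide | Times: 5 min preincubation and 15 min binding, 25 °C | Detection: FRET, ex 480 nm, em 540 and 671 nm | Evaluation: % inhibition of FRET ratio versus controls | Benchmarks: DMSO wells as 0% and neomycin B wells as 100% inhibition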
Cav3 T inh – human Cav3.2 channel inhibition, primary screen. B-score at 10 µM. O95180. AID 449739. Cav3.2-expressing cells, Fluo-4 calcium fluorescence FDSS; hits give low values. hit rate 4% among 100,000;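 active = single-dose well whose peak fluorescence ratio is a statistical outlier from its plate by either plate-standardised score or position-corrected B-score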
CYP2C19 inh – human CYP2C19 inhibition; hit rate 21% among 96,000; P33261; CYP2C19 Supersomes, luciferin-H EGE luminescence, 30 min; inhibition, % at 5 µM;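 active = CYP2C19 inhibition above a set limit at 5 µM in the primary screen, cut at about 50% in these data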;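 also: plate controls were negative control wells for no effect and 2.5 mM tranylcypromine positive control for full effect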
Target sequence (P33261 whole entry, looked up): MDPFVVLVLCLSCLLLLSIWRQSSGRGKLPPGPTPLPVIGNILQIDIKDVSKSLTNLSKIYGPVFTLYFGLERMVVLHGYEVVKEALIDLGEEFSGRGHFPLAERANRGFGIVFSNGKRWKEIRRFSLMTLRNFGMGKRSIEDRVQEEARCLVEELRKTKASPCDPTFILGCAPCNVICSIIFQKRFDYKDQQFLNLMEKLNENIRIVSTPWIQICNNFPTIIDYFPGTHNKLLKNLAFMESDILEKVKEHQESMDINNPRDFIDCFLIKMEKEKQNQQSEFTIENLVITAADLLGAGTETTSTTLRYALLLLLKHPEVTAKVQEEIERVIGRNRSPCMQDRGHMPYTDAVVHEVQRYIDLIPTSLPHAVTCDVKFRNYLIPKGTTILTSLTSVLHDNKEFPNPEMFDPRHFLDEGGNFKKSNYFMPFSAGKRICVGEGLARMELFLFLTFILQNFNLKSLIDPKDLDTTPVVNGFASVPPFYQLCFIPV
CYP2C9 activ – activators of human CYP2C9 | P11712 | recombinant CYP2C9, luciferin-H conversion, luminescence; hits give high values; factor 1 = untreated enzyme, 0 = blocked | activation factor at 5 µM | hit rate 1.4% among 96,000;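 active = activation factor of 2 or more for CYP2C9 at a 5 µM dose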;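 also: 0 = sulfaphenazole-blocked wells and 1 = vehicle-only wells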
CYP2C19 act – increases human CYP2C19 enzyme activity | P33261 | recombinant CYP2C19, luciferin-H EGE luminescence; hits give high values; 0 = fully inhibited enzyme, 1 = untreated enzyme | activation factor at 5 µM | 96,000 tested, under 10 active | AID 1025;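 active = activation factor of at least 2 at 5 µM in the primary screen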;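 also: 0 = wells with 2.5 mM tranylcypromine and 1 = vehicle-only wells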
Active calls of the source: *.

For CN1CCN(S(=O)(=O)c2cccc(S(=O)(=O)c3ccc(Cl)cc3)c2)CC1 the results were CYP2C9 inh -114, Rev-RRE block 5, Cav3 T inh -0.46, CYP2C19 inh -9, CYP2C9 activ 2.1* and CYP2C19 act 1.1.
Screening OCCN1CCN(c2ncnc3c2sc2nc(N4CCOCC4)c4c(c23)CCC4)CC1 returned CYP2C9 inh 79*, Cav3 T inh 0.26, CYP2C19 inh 84*, CYP2C9 activ 0.2 and CYP2C19 act 0.2.
Screening O=C(Cc1ccccc1)NCCSCc1ccc(Cl)cc1 returned CYP2C9 inh 63*, Rev-RRE block 1, Cav3 T inh -4.4*, CYP2C19 inh 27, CYP2C9 activ 0.4 and CYP2C19 act 0.7.
For Cc1sc(NC(=O)c2ccco2)c(C(c2ccncc2)N2CCOCC2)c1C (configuration not stated) the results were CYP2C9 inh 81*, Rev-RRE block 1, Cav3 T inh 0.94, CYP2C19 inh 67*, CYP2C9 activ 0.2 and CYP2C19 act 0.3.
`Cc1cccc(CSc2nnc(-c3ccccn3)n2N)c1` gave CYP2C9 inh -42, Rev-RRE block 3, Cav3 T inh -0.23, CYP2C19 inh 60*, CYP2C9 activ 1.4 and CYP2C19 act 0.4.
Screening O=C(NC1CCCCC1)C1CCC(CNS(=O)(=O)c2cccc3nsnc23)CC1 (configuration not stated) returned CYP2C9 inh -16, Rev-RRE block 0, Cav3 T inh -0.33, CYP2C19 inh 0, CYP2C9 activ 1.2 and CYP2C19 act 1.
CC(C)COC(=O)C(C#N)c1nc2ccccc2nc1N1CCN(Cc2ccccc2)CC1 (configuration not stated) was read as CYP2C9 inh 23, Rev-RRE block 9, Cav3 T inh -4*, CYP2C19 inh 7, CYP2C9 activ 0.8 and CYP2C19 act 0.9.
Screening CCC(=O)NCCCCNC(=O)CC returned CYP2C9 inh -8, Rev-RRE block 7, CYP2C19 inh -12, CYP2C9 activ 1.1 and CYP2C19 act 1.1.
Screening Cc1ccc(-n2nc(-c3cccs3)cc2C(=O)NCC2CCCO2)c(C)c1 (configuration not stated) returned CYP2C9 inh 90*, Rev-RRE block 5, Cav3 T inh -4.4*, CYP2C19 inh 65*, CYP2C9 activ 0.1 and CYP2C19 act 0.4.
`CCCCCCC1CC(CSc2ncn[nH]2)OC1=O` (configuration not stated) gave CYP2C9 inh 67*, Rev-RRE block 5, Cav3 T inh 0.47, CYP2C19 inh 91*, CYP2C9 activ 0.3 and CYP2C19 act 0.1.
For CCCCCCN1CC(O)=C(c2nc3ccccc3[nH]2)C1=N the results were CYP2C9 inh 90*, Cav3 T inh -1.4, CYP2C19 inh 59*, CYP2C9 activ 0.1 and CYP2C19 act 0.4.
For Clc1ccc2[nH]cc(-c3nnnn3-c3ccccc3)c2c1 the results were CYP2C9 inh 34, Rev-RRE block 8, Cav3 T inh -0.88, CYP2C19 inh 37, CYP2C9 activ 0.7 and CYP2C19 act 0.6.
`Cc1nn(-c2ccccc2)c(C)c1C(=O)OC/C(O)=C(\C#N)c1nc2ccccc2[nH]1` gave CYP2C9 inh 64*, Rev-RRE block 40*, CYP2C19 inh 62*, CYP2C9 activ 0.4 and CYP2C19 act 0.4.
Screening Cc1ccc(N2C(=O)CC(n3ccnc3)C2=O)cc1C (configuration not stated) returned CYP2C9 inh 5, Rev-RRE block 5, Cav3 T inh 0.016, CYP2C19 inh 58*, CYP2C9 activ 0.9 and CYP2C19 act 0.4.
For COc1ccc(N2CCN(c3nc(NCCO)nc(N4CCOCC4)n3)CC2)cc1 the results were CYP2C9 inh 80*, Rev-RRE block -2, Cav3 T inh 1.1, CYP2C19 inh 59*, CYP2C9 activ 0.2 and CYP2C19 act 0.4.
`COc1ccccc1N=c1oc2cc(O)ccc2cc1C(N)=O` gave CYP2C9 inh 71*, Rev-RRE block 63*, Cav3 T inh 0.88, CYP2C19 inh 9, CYP2C9 activ 0.3 and CYP2C19 act 0.9.
Screening O=C(NCC1COc2ccccc2O1)C1CCCN(S(=O)(=O)c2cnc[nH]2)C1 (configuration not stated) returned CYP2C9 inh 50*, Cav3 T inh -0.5, CYP2C19 inh 90*, CYP2C9 activ 0.5 and CYP2C19 act 0.1.
`COc1ccc(S(=O)(=O)N(C)CC(=O)N2CCN(c3ccc(F)cc3)CC2)cc1OC` gave CYP2C9 inh -62, Rev-RRE block -4, Cav3 T inh 1.4, CYP2C19 inh 11, CYP2C9 activ 1.6 and CYP2C19 act 0.9.
For CCCCSc1nnc2c(n1)[nH]c1ccccc12 the results were CYP2C9 inh 10, Rev-RRE block 10, Cav3 T inh 0.77, CYP2C19 inh 17, CYP2C9 activ 0.9 and CYP2C19 act 0.8.
Screening CN(CCC#N)C(=O)Cn1nc(Cc2ccncc2)c2ccccc2c1=O returned CYP2C9 inh 7, Rev-RRE block 6, Cav3 T inh 0.78, CYP2C19 inh -7, CYP2C9 activ 0.9 and CYP2C19 act 1.1.
Screening CC(C)CNc1oc(-c2ccc(F)cc2)nc1C#N returned CYP2C9 inh 40, Rev-RRE block 7, Cav3 T inh -3.5, CYP2C19 inh 16, CYP2C9 activ 0.6 and CYP2C19 act 0.8.
Screening C/C(N)=C(/C#N)C(=O)CSc1nc2ccccc2[nH]1 returned CYP2C9 inh 11, Rev-RRE block -5, Cav3 T inh -0.93, CYP2C19 inh 71*, CYP2C9 activ 0.9 and CYP2C19 act 0.3.
`CCOC(=O)c1[nH]c(C)c(C(=O)Nc2ccc(C)c(Cl)c2)c1C` gave Rev-RRE block 10 and Cav3 T inh -0.83.
`CCn1cnc2sc(-c3ccccc3)cc2c1=O` gave CYP2C9 inh 71*, Rev-RRE block 10, Cav3 T inh 1.4, CYP2C19 inh 44, CYP2C9 activ 0.3 and CYP2C19 act 0.6.
Screening CCOC(=O)c1sc2nc(N3CCCC3)c3c(c2c1N)CC(C)(C)OC3 returned CYP2C9 inh 7, Rev-RRE block 3, Cav3 T inh 0.058, CYP2C19 inh 4, CYP2C9 activ 0.9 and CYP2C19 act 1.
O=C(Cn1cnc2ccccc2c1=O)Nc1nnc(SCc2ccccc2)s1 was read as CYP2C9 inh 9, Rev-RRE block 9, Cav3 T inh -1.5, CYP2C19 inh -2, CYP2C9 activ 0.9 and CYP2C19 act 1.
Screening CC(C)NC(=O)Cn1cc(C#N)c2cc(Br)ccc21 returned CYP2C9 inh 32, Rev-RRE block 4, Cav3 T inh -1.1, CYP2C19 inh 73*, CYP2C9 activ 0.7 and CYP2C19 act 0.3.
For COc1ccc(C(C(=O)Nc2ccc(C(C)C)cc2)N(C)C(=O)CNC(C)=O)cc1 (configuration not stated) the results were CYP2C9 inh 33, Rev-RRE block 4, Cav3 T inh 0.011, CYP2C19 inh 24, CYP2C9 activ 0.7 and CYP2C19 act 0.8.

Source: PubChem (several laboratories)
